Results taken from ChEMBL document CHEMBL4411292, “Boronate, trifluoroborate, sulfone, sulfinate and sulfonate congeners of oseltamivir carboxylic acid: Synthesis and anti-influenza activity” (Eur J Med Chem, 2019).
Calls of active or inactive are those of the source. The rule behind the calls is not given here.

Experiments:
Influenza A virus = assay: Antiviral activity against Influenza A virus (A/WSN/1933(H1N1)) infected in MDCK cells assessed as reduction in virus-induced cytopathic effect after 48 hrs by CellTiter 96 aqueous non-radioactive cell proliferation assay; type: functional, organism-based
Outline: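 MDCK cells (DMEM with 10% FBS, 37 °C, 5% CO2) were seeded at 1 × 10^5 cells/mL and infected with 100 TCID50 of A/WSN/33 premixed with inhibitor at varied concentrations. Incubation was 48 h at 37 °C, 5.0% CO2. Viability was read with CellTiter 96 AQueous reagent (15 min, A490). EC50 was fitted from % CPE vs concentration, as mean ± SD of three experiments.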

[1] = Cytotoxicity against MDCK cells assessed as reduction in cell viability after 48 hrs by CellTiter 96 aqueous non-radioactive cell proliferation assay; type: cell-based, Canis lupus familiaris; settings: dog
Outline: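 Uninfected MDCK cells at 1 × 10^5 cells/mL were exposed to inhibitor at varied concentrations for 48 h at 37 °C, 5.0% CO2. Viability was read with CellTiter 96 AQueous reagent (15 min, absorbance at 490 nm). CC50 was derived by curve fitting as for EC50.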

[2] = molecular target: Neuraminidase (Influenza A virus (A/Puerto Rico/8/1934(H1N1))) (UniProt P03468); assay: Irreversible inhibition of influenza A virus (A/WSN/1933(H1N1)) neuraminidase using MUNANA as fluorogenic substrate preincubated up to 48 hrs followed by substrate addition and measured after 15 mins by fluorometric assay
Neuraminidase (Influenza A virus (A/Puerto Rico/8/1934(H1N1))), sequence (P03468 whole entry): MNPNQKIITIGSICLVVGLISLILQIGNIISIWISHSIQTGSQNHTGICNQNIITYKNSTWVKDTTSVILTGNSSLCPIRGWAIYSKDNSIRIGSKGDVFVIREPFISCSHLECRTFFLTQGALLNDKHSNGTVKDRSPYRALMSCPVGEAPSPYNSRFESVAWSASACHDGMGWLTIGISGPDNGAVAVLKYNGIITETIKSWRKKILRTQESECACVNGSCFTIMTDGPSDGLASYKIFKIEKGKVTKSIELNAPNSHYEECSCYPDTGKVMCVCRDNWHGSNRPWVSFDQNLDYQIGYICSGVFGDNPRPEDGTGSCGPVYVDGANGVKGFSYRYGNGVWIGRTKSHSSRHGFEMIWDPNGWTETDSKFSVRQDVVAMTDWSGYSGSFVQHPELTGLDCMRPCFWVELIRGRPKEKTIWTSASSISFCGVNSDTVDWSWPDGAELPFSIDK

Row | SMILES | EC50 (Influenza A virus) [nM] | CC50 at 48 h [1] [nM] | inhibition [2]
1 | CCC(CC)O[C@@H]1C=C(S(=O)(=O)OCCCc2ccccc2)C[C@H](NC(=N)N)[C@H]1NC(C)=O | 24 | > 100000 | 
2 | CCCCOS(=O)(=O)C1=C[C@@H](OC(CC)CC)[C@H](NC(C)=O)[C@@H](N)C1 | 190 |  | 
3 | CCC(CC)O[C@@H]1C=C(S(C)(=O)=O)C[C@H](N)[C@H]1NC(C)=O | 1200 |  | 
4 | CCC(CC)O[C@@H]1C=C(B(O)O)C[C@H](N)[C@H]1NC(C)=O | 1700 |  | inactive
5 | CCC(CC)O[C@@H]1C=C(S(=O)(=O)OCCCc2ccccc2)C[C@H](N)[C@H]1NC(C)=O | 280 |  | 
6 | CCC(CC)O[C@@H]1C=C(C(=O)O)C[C@H](NC(=N)N)[C@H]1NC(C)=O | 14 |  | 
7 | CCCCOS(=O)(=O)C1=C[C@@H](OC(CC)CC)[C@H](NC(C)=O)[C@@H](NC(=N)N)C1 | 31 | > 100000 | 
8 | CCC(CC)O[C@@H]1C=C(S(=O)(=O)O)C[C@H](NC(=N)N)[C@H]1NC(C)=O | 2.2 | > 100000 | 
9 | CCC(CC)O[C@@H]1C=C(S(=O)(=O)CCc2ccncc2)C[C@H](NC(=N)N)[C@H]1NC(C)=O | 100 | > 100000 | 
10 | CCC(CC)O[C@@H]1C=C(S(=O)(=O)O)C[C@H](N)[C@H]1NC(C)=O | 14 | > 100000 | 
11 | CCC(CC)O[C@@H]1C=C([S+]([O-])O)C[C@H](N)[C@H]1NC(C)=O (stereo not given in full) | 48 | > 100000 | 
12 | CCC(CC)O[C@@H]1C=C([B-](F)(F)F)C[C@H](NC(=N)N)[C@H]1NC(C)=O | 270 |  | inactive
13 | CCC(CC)O[C@@H]1C=C([B-](F)(F)F)C[C@H](N)[C@H]1NC(C)=O | 860 |  | inactive
14 | CCC(CC)O[C@@H]1C=C([S+]([O-])O)C[C@H](NC(=N)N)[C@H]1NC(C)=O (stereo not given in full) | 7.8 | > 100000 | 
15 | CCC(CC)O[C@@H]1C=C(S(C)(=O)=O)C[C@H](NC(=N)N)[C@H]1NC(C)=O | 46 | > 100000 | 
16 | CCC(CC)O[C@@H]1C=C(S(=O)(=O)CCc2ccncc2)C[C@H](N)[C@H]1NC(C)=O | 1500 |  | 
17 | CCC(CC)O[C@@H]1C=C(B(O)O)C[C@H](NC(=N)N)[C@H]1NC(C)=O | 580 |  | inactive
18 | CCC(CC)O[C@@H]1C=C(C(=O)O)C[C@H](N)[C@H]1NC(C)=O [OSELTAMIVIR CARBOXYLATE] | 28 |  | 
